proKLK7 act – proKLK7 (human) activation, primary screen; hit rate 0.9% among 370,000; activation, % at 7 µM; P49862; purified proKLK7, EDANS-DABCYL substrate fluorescence; 100% is mature enzyme control, 0% vehicle;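 active = activation above the mean of all tested compounds plus 3 SD, computed per campaign excluding outliers beyond control limits, cut at about 13% in these data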
Target sequence (P49862 whole entry, looked up): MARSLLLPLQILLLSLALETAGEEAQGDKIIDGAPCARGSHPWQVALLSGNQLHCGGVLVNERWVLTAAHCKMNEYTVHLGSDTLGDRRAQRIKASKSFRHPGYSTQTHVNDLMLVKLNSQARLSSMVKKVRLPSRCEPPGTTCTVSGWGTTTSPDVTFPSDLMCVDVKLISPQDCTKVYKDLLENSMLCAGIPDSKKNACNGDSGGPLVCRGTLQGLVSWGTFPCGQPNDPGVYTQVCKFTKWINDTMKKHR
procasp3 activ – activators of human procaspase-3; P42574; recombinant procaspase-3 D3A, Ac-DEVD-pNA absorbance 405 nm; activation, % at 8.5 µM; hit rate 0.11% among 330,000;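 active = activation above the mean of all tested compounds plus 3 SD, cut at about 21% in these data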;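 also: 0% = DMSO alone and 100% = DMSO wells spiked with extra 5 µM PC-3 D3A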
Target sequence (P42574 whole entry D9A/D28A/D175A): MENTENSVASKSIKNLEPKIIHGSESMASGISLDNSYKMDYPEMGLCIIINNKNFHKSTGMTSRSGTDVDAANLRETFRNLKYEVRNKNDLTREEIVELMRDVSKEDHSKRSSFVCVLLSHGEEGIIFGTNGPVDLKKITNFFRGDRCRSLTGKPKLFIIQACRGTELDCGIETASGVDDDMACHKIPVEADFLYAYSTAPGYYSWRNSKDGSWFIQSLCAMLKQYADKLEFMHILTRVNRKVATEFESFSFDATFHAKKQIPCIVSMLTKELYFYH
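material = Procaspase-3 D3A mutant | probe or stimulus = Ac-DEVD-pNA | compound = single dose, 8.5 µM nominal compound, 0.8% DMSO | timing = 1 h preincubation, 2 h reaction | measured by = 405 nm absorbance of p-nitroaniline, reads at 0 and 120 min | benchmarks = DMSO-only low control, 5 µM PC-3 D3A high control | repeats = singlicate, each compound tested once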
proCasp7 act – counter-screen for procaspase-3 activators: activators of human procaspase-7 | P55210 | recombinant procaspase-7, Ac-DEVD-pNA absorbance 405 nm; D23A/D198A/D206A triple mutant, cannot self-cleave; scale: DMSO 0, 5 µM enzyme 100 | activation, % at 8.5 µM | hit rate 0.093% among 330,000 | AID 463210;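 active = percent activation above the screen-wide mean plus 3 SD, cut at about 25% in these data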
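System: Procaspase-7 triple mutant (PC-7 D3A); measure: % activation from two-timepoint absorbance difference, scaled to controls; times: 1 h compound preincubation, 2 h substrate cleavage, 25 °C; also added: Ac-DEVD-pNA substrate, 400 µM as added; measured by: Epi-absorbance of released pNA at 405 nm, two timepoints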
Neddylation inh – cullin neddylation inhibition. P61081+Q13564. TR-FRET cullin neddylation, biochemical. calls only at 25 µM. hit rate 0.58% among 360,000. AID 651699; in the data active = inhibition above about 36%
Neddyl inh conf – confirmation of human cullin neddylation inhibitors | AID 652217 | hit rate 13% among 1,800 | calls only at 25 µM | TR-FRET cullin neddylation biochemical assay | shares compounds with Neddylation inh; in the data active = inhibition above about 40%;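 also: neddylation substrate is the cullin 1 ring ligase complex with SKP2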
* hit, by the source's call; i = inactive; / = no result given; + = active, no number. Sampled rows, rich in hits. Any-hit rate of the full collection: about 1.6%.

SMILES	proKLK7 act	procasp3 activ	proCasp7 act	Neddylation inh	Neddyl inh conf
Cc1ccc(-c2cc3nc(-c4ccccc4)cc(N)n3n2)cc1	-1	4	-10	+	i
C[C@@H]1COc2cc(Br)ccc2S(=O)(=O)N1Cc1cn(Cc2ccc(Cl)cc2)nn1	0	/	/	/	/
COc1ccc(OC)c(-c2cc(C(=O)Nc3ccc(F)cc3F)no2)c1	-1	3	1	i	/
Cc1cc(=O)oc2ccc(OC(C)C(=O)O)cc12 (stereo not given)	0	6	-1	+	i
O=C(Cc1c(O)c2ccccc2[nH]c1=O)NC1CCCCCC1	1	-1	-4	i	/
O=C(NC(=S)Nc1ccc2c(c1)C(=O)c1ccccc1C2=O)c1ccc(F)cc1	/	2	1	/	/
CCN(CC)C(=O)Oc1ccc2oc(=O)cc(-c3cc4cccc(OC)c4o3)c2c1	-1	19	9	+	/
COc1ccc(S(=O)(=O)Nc2cc(C(C)C)c(O)cc2C)cc1	0	1	2	i	/
Cc1cc(C)n(CCNC(=O)CC2C(=O)NCCN2CC2CCCCC2)n1 (stereo not given)	1	-2	16	i	/
N#Cc1c(-c2ccncc2)c2c([nH]c1=O)-c1ccccc1OC2	12	-8	-1	/	/
Cc1cccn2c(=O)c3cc(C(=O)N4CCCCC4)sc3nc12	5	7	2	/	/
COc1cccc(N2CCN(C(=O)c3cccn4c(=O)c5c(C)c(C)sc5nc34)CC2)c1	1	2	-4	+	/
Cc1[nH]c2ccc(C(=O)OC(C)C(=O)N(C)C3CCCCC3)cc2c1C (stereo not given)	0	/	/	i	/
O=S1(=O)N=C(Oc2cccc3ccccc23)c2ccccc21	-22	4	5	+	i
CCOc1cc(NC(=O)c2ccco2)c(OCC)cc1NC(=O)CCc1ccccc1OC	-12	4	-4	+	i
CCCNC(=O)c1sc2c(c1C(=O)Nc1ccccn1)CCCC2	-1	4	4	+	i
Cc1c(C(C)NC(=O)c2cc(COc3cccc4cnccc34)on2)cnn1C (stereo not given)	8	9	-7	+	+
CCOC(=O)c1[nH]c2ccc(Cl)cc2c1NC(=O)/C=C/c1ccc2c(c1)OCO2	0	0	5	+	i
S=c1[nH]nc(-c2cc(-c3ccccc3)n[nH]2)n1/N=C/C(Br)=C/c1ccccc1	-1	-21	-5	+	/
CCCCN1CCS(=O)(=O)N(Cc2cn(Cc3ccc(C)cc3)nn2)C(C(=O)OC)C1 (stereo not given)	0	/	/	/	/
COc1ccccc1OCC(=O)/C=C1/N(C)c2ccccc2C1(C)C	-1	2	0	+	i
COc1cc2[nH]c(=S)n(C3CCCC3)c(=O)c2cc1OC	0	-1	1	i	/
CC1(C)Cc2c(sc3nc(-c4cccs4)n(N)c(=O)c23)CO1	2	3	-14	+	i
COC(=O)[C@]12CCCCC=C1N(Cc1cccc3ccccc13)C(=O)[C@H](CC(=O)NCC1CCCCC1)C2	0	/	/	i	/
Cc1ccccc1Cn1nc(C)c(NC(=O)c2cc3nc(-c4ccco4)cc(C(F)(F)F)n3n2)c1C	-2	/	/	+	i
SMILES	proKLK7 act	procasp3 activ	proCasp7 act	Neddylation inh	Neddyl inh conf
CCCn1cnnc1CNC(=O)[C@H]1O[C@@H](n2cnc3c(N)ncnc32)[C@H](O)[C@@H]1O	0	/	/	i	/
CC(C)(C)c1ccc(C(=O)Nc2c3c(nn2C(C)(C)C)CS(=O)(=O)C3)cc1	0	1	-5	i	/
COc1cc2sc(-c3ccc(S(C)(=O)=O)cc3)c(C#CCO)c2cc1OC	-8	3	1	+	+
Clc1ccc2ccc3cccnc3c2n1	-1	/	/	i	/
O=C(NNC(=O)C1C2CCCCC21)c1coc(=O)c(Br)c1 (stereo not given)	-6	-1	3	+	i
Cc1cccn2c(=O)c3cc(C(=O)N4CCCC(C)C4)sc3nc12 (stereo not given)	1	-5	1	+	i
Clc1ccc(C2Nc3ccccc3-n3cccc32)cc1 (stereo not given)	-5	-2	28*	i	/
O=c1oc(-c2ccccc2)cc(Cl)c1Cl	347*	-26	-36	i	/
CC(C)Cn1c(N)c(C(=O)COC(=O)c2cc(S(=O)(=O)N3CCOCC3)ccc2Br)c(=O)n(C)c1=O	1	7	8	i	/
CCOc1ccc(N(C(=O)c2snc(C(N)=O)c2N)C(C(=O)NCC2CCCO2)c2ccc(C)o2)cc1 (stereo not given)	0	/	/	i	/
COc1cccc(/C=C/C(=O)OCC(=O)Nc2cccc(S(=O)(=O)NC3=NCCCCC3)c2)c1	-3	9	2	+	/
O=C(CCN1C(=O)S/C(=C/c2ccccc2)C1=O)Nc1ccc(O)c(C(=O)O)c1	0	-1	5	+	i
S=c1[nH]nc2ccc3ccccc3n12	-9	/	/	+	/
CCOC(=O)[C@]12CCCCC/C=C\1N(CCc1ccc(Cl)cc1)C(=O)[C@H]2CC(=O)NCc1cccc(C(F)(F)F)c1	0	/	/	/	/
CCCc1cc(=O)n2[nH]c(-c3cc(OC)c(OC)c(OC)c3)nc2n1	0	3	2	+	i
COc1cc2[nH]c3c(c2cc1OC)CCN1CCCC[C@@H]31	4	1	-1	+	i
C=CCN1C(=O)[C@@H](CC(=O)NCc2cccc3ccccc23)[C@]2(C(=O)OC)CCCCC=C12	0	/	/	/	/
Cn1c(NC(=O)c2ccccc2)nc(Cc2ccccc2)c1Cc1ccccc1	-1	/	/	/	/
Cc1ccc(C(C(=O)NCC2CCCO2)N(C(=O)c2snc(C(N)=O)c2N)c2ccc(F)cc2)o1 (stereo not given)	-1	7	7	+	+
COc1cccc(/C=C2\CC3(OC(=O)c4ccc(F)cc4)CCCN2C3)c1 (stereo not given)	0	/	/	/	/
CN(C)c1nc2sc3c(c2c(=O)n1C)CC(C)(C)OC3	0	-10	8	i	/
Cc1ccccc1CSc1nc2n(n1)C(c1cccs1)C1=C(CCCC1=O)N2 (stereo not given)	-13	-4	-16	+	/
COc1ccc(C(=O)NCc2nnc(SC)n2Cc2ccccc2)cc1	0	9	6	i	/
COc1ccc(/C(C)=N/NC(=O)c2cccc(S(=O)(=O)N3CCCC3)c2)c(O)c1	-6	-80	-48	+	/
COc1ccc(C(=O)N(C)[C@H]2C[C@H]3c4[nH]c5ccccc5c4CCN3C[C@H]2[C@H](C)O)cc1	-1	/	/	i	/
O=C(Cn1cnc2c(nnn2Cc2ccc(Cl)cc2)c1=O)NCc1ccco1	0	0	-7	i	/
Clc1ccc2[nH]c3c(NCCCN4CCOCC4)ncnc3c2c1	0	2	-8	+	i
Oc1ccccc1CNc1cnc2ccccc2c1	9	-3	-7	+	/
COc1ccc2cc(CN(Cc3cccs3)Cc3nnnn3Cc3ccccc3)c(=O)[nH]c2c1	9	7	3	i	/
